From ChEMBL document CHEMBL2169803, “Brain Penetrant LRRK2 Inhibitor” (ACS Med Chem Lett, 2012) come the findings set out here.

Activity calls are given as the source filed them. No cut-off for these calls is given here.

Data set [1] concerns Mus musculus. Nature of the data set: Inhibition of JNK2 in C57BL/6 mouse brain at 50 and 100 mg/kg, ip by ADP-acylphosphate probe-based mass spectrometry relative to vehicle-treated control. Type of data set: functional. The note with it: C57BL/6, ip, route intraperitoneal. In short, it runs like this: (§1)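 KiNativ chemical proteomics on brains and spleens from mice dosed intraperitoneally at 3, 10, 30, 50 or 100 mg/kg, compared against vehicle-treated animals. Tissue lysed in 5× volume of detergent-free buffer and labeled with an ADP-acylphosphate probe. After workup and trypsin digestion, probe labeling was quantified by mass spectrometry across >150 protein and lipid kinases. Values reflect 5× dilution relative to intact tissue.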

The subject of data set [2] is Mast/stem cell growth factor receptor Kit (Homo sapiens), P10721 [L576P]. The experiment in a line: Inhibition of cKIT L576P mutant at 1 uM by KinomeScan assay.
Data set [3] addresses T1, Mitogen-activated protein kinase kinase kinase 9 (Homo sapiens, UniProt P80192). Nature of the data set: Inhibition of MLK1 at 10 uM by radiometric assay. In short, it runs like this: (§2)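 Dundee panel of 138 kinases screened at 10 μM compound using radioactivity-based enzymatic assays. Activity was expressed relative to DMSO control.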
The subject of data set [4] is Mus musculus. Nature of the data set: Inhibition of LRRK2 in ip dosed C57BL/6 mouse spleen by ADP-acylphosphate probe-based mass spectrometry. It counts as functional, organism-based. In short, it runs like this: as §1
Data set [5] has as its system Mus musculus. The experiment in a line: Inhibition of JNK1 in ip dosed C57BL/6 mouse brain by ADP-acylphosphate probe-based mass spectrometry. Type of data set: functional, organism-based. The procedure, abridged:
as §1

Data set [6] has as its system Mus musculus. The experiment in a line: Inhibition of LRRK2 in C57BL/6 mouse brain at 100 mg/kg, ip by ADP-acylphosphate probe-based mass spectrometry relative to vehicle-treated control. It counts as functional. In short, it runs like this: as §1
Data set [7] concerns Mus musculus. The experiment in a line: Inhibition of LRRK2 autophosphorylation at Ser910 and Ser935 in C57BL/6 mouse kidney at 50 mg/kg, ip by immunoblotting analysis relative to vehicle-treated control. Type of data set: functional, organism-based. Also noted: dose 50 mg/kg.
Data set [8] relates to Mus musculus. Nature of the data set: Inhibition of JNK2 in ip dosed C57BL/6 mouse brain by ADP-acylphosphate probe-based mass spectrometry. It counts as functional, organism-based. In short, it runs like this: as §1
Data set [9] concerns Mus musculus. The experiment in a line: Inhibition of LRRK2 autophosphorylation at Ser910 and Ser935 in C57BL/6 mouse spleen at 50 mg/kg, ip by immunoblotting analysis relative to vehicle-treated control. It counts as functional, organism-based. Also noted: dose 50 mg/kg. (Immunoblotting shows a protein as a band on a membrane.)
The subject of data set [10] is Mus musculus. Nature of the data set: Inhibition of LRRK2 autophosphorylation at Ser910 and Ser935 in C57BL/6 mouse brain at 100 mg/kg, ip by immunoblotting analysis relative to vehicle-treated control. Type of data set: functional, organism-based. Also noted: dose 100 mg/kg.
The test system of the next data set is Liver. Nature of the data set: Half life in mouse liver microsomes at 1 uM. Type of data set: ADME, Microsome. The procedure, abridged:
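Metabolic stability determined by incubation with mouse liver microsomes; half-life (T1/2) reported in minutes.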
For orientation: Liver microsomes are vesicles of endoplasmic reticulum, rich in cytochrome P450 enzymes.

For data set [11], the system named is Mus musculus. The experiment in a line: Inhibition of TBK1 in ip dosed C57BL/6 mouse brain by ADP-acylphosphate probe-based mass spectrometry. Type of data set: functional, organism-based. The procedure, abridged: as §1
In data set [12] the test system is Mus musculus. Nature of the data set: Inhibition of JNK3 in C57BL/6 mouse brain at 50 and 100 mg/kg, ip by ADP-acylphosphate probe-based mass spectrometry relative to vehicle-treated control. It counts as functional. Particulars: C57BL/6, ip, route intraperitoneal. In short, it runs like this:
as §1

Data set [13] relates to Mus musculus. Nature of the data set: Inhibition of LRRK2 in C57BL/6 mouse brain at 30 mg/kg, ip by ADP-acylphosphate probe-based mass spectrometry relative to vehicle-treated control. Type of data set: functional. The note with it: C57BL/6, Brain, route intraperitoneal. In short, it runs like this:
as §1

Data set [14] relates to Mus musculus. Nature of the data set: AUClast in mouse at 10 mg/kg, po. Type of data set: ADME, organism-based, Plasma. Also noted: time 0 - last, dose 10 mg/kg, route oral. The note with it: in vivo. The procedure, abridged:
(§3)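 Mouse pharmacokinetics run by a contract lab; parameters reported include oral bioavailability (%F), plasma AUClast and half-life. Full PK parameter set is given in the Supporting Information.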

For data set [15], the system named is Mus musculus. The experiment in a line: Inhibition of JNK1 in C57BL/6 mouse brain at 50 and 100 mg/kg, ip by ADP-acylphosphate probe-based mass spectrometry relative to vehicle-treated control. It counts as functional. Particulars: C57BL/6, ip, route intraperitoneal. The procedure, abridged: as §1
Data set [16] deals with Leucine-rich repeat serine/threonine-protein kinase 2 (Mus musculus) (UniProt Q5S006). Nature of the data set: Inhibition of LRRK2 autophosphorylation at Ser910 and Ser935 Swiss mouse 3T3 cells by immunoblotting analysis. Type of data set: cell-based. The procedure, abridged: (§4)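 Mouse Swiss 3T3 cells or mouse embryonic fibroblasts were treated with DMSO or increasing concentrations of compound for 90 min. Lysates were immunoblotted for LRRK2 phospho-Ser910, phospho-Ser935 and total LRRK2. Immunoblots were run in duplicate and are representative of at least two independent experiments.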
Sequence of Leucine-rich repeat serine/threonine-protein kinase 2 (Mus musculus) (Q5S006 whole entry): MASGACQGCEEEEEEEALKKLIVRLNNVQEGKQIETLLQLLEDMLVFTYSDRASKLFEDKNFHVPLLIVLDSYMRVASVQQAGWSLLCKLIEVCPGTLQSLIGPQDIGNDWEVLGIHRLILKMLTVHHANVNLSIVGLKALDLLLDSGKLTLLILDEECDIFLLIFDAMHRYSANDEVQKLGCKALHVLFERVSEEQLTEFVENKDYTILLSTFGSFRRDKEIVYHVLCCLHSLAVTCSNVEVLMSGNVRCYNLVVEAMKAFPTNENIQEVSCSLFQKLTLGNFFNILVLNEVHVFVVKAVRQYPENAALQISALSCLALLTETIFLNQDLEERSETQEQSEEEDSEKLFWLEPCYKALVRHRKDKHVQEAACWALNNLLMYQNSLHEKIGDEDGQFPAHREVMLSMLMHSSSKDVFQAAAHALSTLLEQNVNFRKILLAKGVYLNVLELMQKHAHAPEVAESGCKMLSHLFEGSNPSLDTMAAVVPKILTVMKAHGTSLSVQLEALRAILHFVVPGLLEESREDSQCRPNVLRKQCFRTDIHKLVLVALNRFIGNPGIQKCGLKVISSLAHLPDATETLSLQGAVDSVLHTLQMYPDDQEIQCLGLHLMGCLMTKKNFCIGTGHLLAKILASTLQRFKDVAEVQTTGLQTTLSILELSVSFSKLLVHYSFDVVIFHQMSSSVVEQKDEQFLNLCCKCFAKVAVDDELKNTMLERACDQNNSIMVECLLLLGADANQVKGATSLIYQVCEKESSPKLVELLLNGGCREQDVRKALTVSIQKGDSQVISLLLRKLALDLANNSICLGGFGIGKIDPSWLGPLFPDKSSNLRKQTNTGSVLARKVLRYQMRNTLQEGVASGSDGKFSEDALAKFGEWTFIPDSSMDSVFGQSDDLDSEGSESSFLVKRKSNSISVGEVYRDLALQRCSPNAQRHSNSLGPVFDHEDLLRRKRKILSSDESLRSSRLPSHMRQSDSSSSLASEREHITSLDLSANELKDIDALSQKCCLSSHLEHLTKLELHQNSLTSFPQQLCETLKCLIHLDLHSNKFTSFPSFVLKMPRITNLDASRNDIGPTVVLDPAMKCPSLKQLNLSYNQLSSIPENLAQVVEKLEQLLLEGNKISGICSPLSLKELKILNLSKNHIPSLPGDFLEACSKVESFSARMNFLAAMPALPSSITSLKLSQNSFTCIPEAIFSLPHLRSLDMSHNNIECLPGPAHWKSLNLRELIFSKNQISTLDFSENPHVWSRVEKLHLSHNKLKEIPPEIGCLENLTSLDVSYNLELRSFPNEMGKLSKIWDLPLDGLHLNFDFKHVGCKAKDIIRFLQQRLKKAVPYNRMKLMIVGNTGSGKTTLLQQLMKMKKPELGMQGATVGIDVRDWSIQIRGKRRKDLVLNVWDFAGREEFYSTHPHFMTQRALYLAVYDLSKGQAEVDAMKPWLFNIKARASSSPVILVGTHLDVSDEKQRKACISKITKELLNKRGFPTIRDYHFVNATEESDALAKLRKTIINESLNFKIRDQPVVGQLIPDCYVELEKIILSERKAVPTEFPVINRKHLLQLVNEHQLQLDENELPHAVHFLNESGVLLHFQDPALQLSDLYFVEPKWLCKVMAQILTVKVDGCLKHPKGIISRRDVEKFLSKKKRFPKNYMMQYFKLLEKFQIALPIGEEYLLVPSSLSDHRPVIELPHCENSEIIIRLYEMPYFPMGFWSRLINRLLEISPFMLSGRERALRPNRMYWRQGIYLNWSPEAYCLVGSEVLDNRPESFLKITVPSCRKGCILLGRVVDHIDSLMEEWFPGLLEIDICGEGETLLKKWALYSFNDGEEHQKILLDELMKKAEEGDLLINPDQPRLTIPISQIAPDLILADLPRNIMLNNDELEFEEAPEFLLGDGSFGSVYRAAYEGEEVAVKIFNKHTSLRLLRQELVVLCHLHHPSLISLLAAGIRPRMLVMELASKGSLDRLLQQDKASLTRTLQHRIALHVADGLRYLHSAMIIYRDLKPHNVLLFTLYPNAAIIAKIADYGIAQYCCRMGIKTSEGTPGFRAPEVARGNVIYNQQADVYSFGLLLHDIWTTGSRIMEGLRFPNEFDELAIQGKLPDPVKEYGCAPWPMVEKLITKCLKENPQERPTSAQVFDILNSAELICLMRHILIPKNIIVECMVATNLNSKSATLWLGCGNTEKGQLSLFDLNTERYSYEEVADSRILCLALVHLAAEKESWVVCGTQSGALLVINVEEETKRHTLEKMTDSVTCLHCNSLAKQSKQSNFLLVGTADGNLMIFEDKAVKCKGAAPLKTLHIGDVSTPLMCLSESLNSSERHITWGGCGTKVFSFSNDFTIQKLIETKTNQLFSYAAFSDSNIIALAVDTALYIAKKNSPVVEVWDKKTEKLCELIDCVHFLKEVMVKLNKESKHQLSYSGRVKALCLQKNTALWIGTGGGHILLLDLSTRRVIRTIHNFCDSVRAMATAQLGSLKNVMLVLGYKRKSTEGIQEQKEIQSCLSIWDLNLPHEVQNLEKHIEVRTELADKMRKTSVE

The test system of data set [17] is Mus musculus. Nature of the data set: Half life in mouse at 1 mg/kg, iv. Type of data set: ADME, organism-based. Also noted: dose 1 mg/kg, route intravenous. Particulars: in vivo. The procedure, abridged: as §3
The subject of data set [18] is Mus musculus. The experiment in a line: Inhibition of LRRK2 in C57BL/6 mouse spleen at 3 mg/kg, ip by ADP-acylphosphate probe-based mass spectrometry relative to vehicle-treated control. It counts as functional. The note with it: C57BL/6, Spleen, route intraperitoneal. The procedure, abridged: as §1
The subject of data set [19] is Mus musculus. Nature of the data set: Inhibition of LRRK2 autophosphorylation at Ser910 and Ser935 in C57BL/6 mouse spleen at 100 mg/kg, ip by immunoblotting analysis relative to vehicle-treated control. It counts as functional, organism-based. Also noted: dose 100 mg/kg.
Data set [20] is described as follows: Oral bioavailability in mouse at 10 mg/kg. It counts as ADME, organism-based. The note with it: in vivo. In short, it runs like this:
as §3

In data set [21] the target is T1, Mitogen-activated protein kinase kinase kinase 9. The experiment in a line: Inhibition of MLK1 by radiometric assay. In short, it runs like this:
(§5)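 Radioactivity-based enzymatic kinase assay run in the Dundee profiling panel of 138 kinases. Kinases were first screened at 10 μM inhibitor, with activity expressed relative to a DMSO control. A dose–response analysis then gave the IC50.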

For data set [22], the target named is T2, MAP kinase-interacting serine/threonine-protein kinase 2 (Homo sapiens, UniProt Q9HBH9). Nature of the data set: Inhibition of MNK2 by radiometric assay. In short, it runs like this:
as §5

The test system of data set [23] is Mus musculus. The experiment in a line: Inhibition of LRRK2 autophosphorylation at Ser910 and Ser935 in C57BL/6 mouse brain at 30 mg/kg, ip by immunoblotting analysis relative to vehicle-treated control. Type of data set: functional, organism-based. Also noted: dose 30 mg/kg.
In data set [24] the test system is Mus musculus. Nature of the data set: Inhibition of LRRK2 in C57BL/6 mouse spleen at 30 to 100 mg/kg, ip by ADP-acylphosphate probe-based mass spectrometry relative to vehicle-treated control. It counts as functional. The note with it: dose mg/kg 30-100; route intraperitoneal. In short, it runs like this:
as §1

In data set [25] the target is Leucine-rich repeat serine/threonine-protein kinase 2 (Mus musculus) (UniProt Q5S006). The experiment in a line: Inhibition of LRRK2 autophosphorylation at Ser910 and Ser935 mouse embryonic fibroblast cells by immunoblotting analysis. It counts as cell-based. The procedure, abridged:
as §4

Data set [26] has as its system Mus musculus. Nature of the data set: Inhibition of LRRK2 in C57BL/6 mouse brain at 50 mg/kg, ip by ADP-acylphosphate probe-based mass spectrometry relative to vehicle-treated control. Particulars: C57BL/6, Brain, route intraperitoneal. Type of data set: functional. In short, it runs like this:
as §1

Data set [27] deals with Mus musculus. The experiment in a line: Inhibition of JNK3 in ip dosed C57BL/6 mouse brain by ADP-acylphosphate probe-based mass spectrometry. It counts as functional, organism-based. The procedure, abridged: as §1
In data set [28] the test system is Mus musculus. The experiment in a line: Inhibition of TBK1 in C57BL/6 mouse brain at 50 and 100 mg/kg, ip by ADP-acylphosphate probe-based mass spectrometry relative to vehicle-treated control. Type of data set: functional. The note with it: C57BL/6, ip, route intraperitoneal. In short, it runs like this:
as §1

The test system of data set [29] is Mus musculus. The experiment in a line: Inhibition of LRRK2 in C57BL/6 mouse spleen at 10 mg/kg, ip by ADP-acylphosphate probe-based mass spectrometry relative to vehicle-treated control. Type of data set: functional. Particulars: C57BL/6, Spleen, route intraperitoneal. In short, it runs like this:
as §1

The test system of data set [30] is Mus musculus. Nature of the data set: Inhibition of LRRK2 in ip dosed C57BL/6 mouse brain by ADP-acylphosphate probe-based mass spectrometry. Type of data set: functional, organism-based. In short, it runs like this:
as §1

Data set [31] has as its system Mus musculus. The experiment in a line: Inhibition of LRRK2 autophosphorylation at Ser910 and Ser935 in C57BL/6 mouse brain at 50 mg/kg, ip by immunoblotting analysis relative to vehicle-treated control. It counts as functional, organism-based. Also noted: dose 50 mg/kg.
Data set [32] deals with T2, MAP kinase-interacting serine/threonine-protein kinase 2. The experiment in a line: Inhibition of MNK2 at 10 uM by radiometric assay. In short, it runs like this:
as §2

Data set [33] deals with Mus musculus. Nature of the data set: Inhibition of LRRK2 autophosphorylation at Ser910 and Ser935 in C57BL/6 mouse kidney at 100 mg/kg, ip by immunoblotting analysis relative to vehicle-treated control. Type of data set: functional, organism-based. Also noted: dose 100 mg/kg.
Data set [34] deals with Mus musculus. The experiment in a line: Inhibition of LRRK2 autophosphorylation at Ser910 and Ser935 in C57BL/6 mouse brain at 10 mg/kg, ip by immunoblotting analysis relative to vehicle-treated control. Type of data set: functional, organism-based. Also noted: dose 10 mg/kg.
The test system of data set [35] is Leucine-rich repeat serine/threonine-protein kinase 2 (Homo sapiens), Q5S007 [G2019S]. Particulars: HEK293, 1 uM.
Sequence of Leucine-rich repeat serine/threonine-protein kinase 2 (Homo sapiens), Q5S007 [G2019S] (Q5S007 whole entry G2019S): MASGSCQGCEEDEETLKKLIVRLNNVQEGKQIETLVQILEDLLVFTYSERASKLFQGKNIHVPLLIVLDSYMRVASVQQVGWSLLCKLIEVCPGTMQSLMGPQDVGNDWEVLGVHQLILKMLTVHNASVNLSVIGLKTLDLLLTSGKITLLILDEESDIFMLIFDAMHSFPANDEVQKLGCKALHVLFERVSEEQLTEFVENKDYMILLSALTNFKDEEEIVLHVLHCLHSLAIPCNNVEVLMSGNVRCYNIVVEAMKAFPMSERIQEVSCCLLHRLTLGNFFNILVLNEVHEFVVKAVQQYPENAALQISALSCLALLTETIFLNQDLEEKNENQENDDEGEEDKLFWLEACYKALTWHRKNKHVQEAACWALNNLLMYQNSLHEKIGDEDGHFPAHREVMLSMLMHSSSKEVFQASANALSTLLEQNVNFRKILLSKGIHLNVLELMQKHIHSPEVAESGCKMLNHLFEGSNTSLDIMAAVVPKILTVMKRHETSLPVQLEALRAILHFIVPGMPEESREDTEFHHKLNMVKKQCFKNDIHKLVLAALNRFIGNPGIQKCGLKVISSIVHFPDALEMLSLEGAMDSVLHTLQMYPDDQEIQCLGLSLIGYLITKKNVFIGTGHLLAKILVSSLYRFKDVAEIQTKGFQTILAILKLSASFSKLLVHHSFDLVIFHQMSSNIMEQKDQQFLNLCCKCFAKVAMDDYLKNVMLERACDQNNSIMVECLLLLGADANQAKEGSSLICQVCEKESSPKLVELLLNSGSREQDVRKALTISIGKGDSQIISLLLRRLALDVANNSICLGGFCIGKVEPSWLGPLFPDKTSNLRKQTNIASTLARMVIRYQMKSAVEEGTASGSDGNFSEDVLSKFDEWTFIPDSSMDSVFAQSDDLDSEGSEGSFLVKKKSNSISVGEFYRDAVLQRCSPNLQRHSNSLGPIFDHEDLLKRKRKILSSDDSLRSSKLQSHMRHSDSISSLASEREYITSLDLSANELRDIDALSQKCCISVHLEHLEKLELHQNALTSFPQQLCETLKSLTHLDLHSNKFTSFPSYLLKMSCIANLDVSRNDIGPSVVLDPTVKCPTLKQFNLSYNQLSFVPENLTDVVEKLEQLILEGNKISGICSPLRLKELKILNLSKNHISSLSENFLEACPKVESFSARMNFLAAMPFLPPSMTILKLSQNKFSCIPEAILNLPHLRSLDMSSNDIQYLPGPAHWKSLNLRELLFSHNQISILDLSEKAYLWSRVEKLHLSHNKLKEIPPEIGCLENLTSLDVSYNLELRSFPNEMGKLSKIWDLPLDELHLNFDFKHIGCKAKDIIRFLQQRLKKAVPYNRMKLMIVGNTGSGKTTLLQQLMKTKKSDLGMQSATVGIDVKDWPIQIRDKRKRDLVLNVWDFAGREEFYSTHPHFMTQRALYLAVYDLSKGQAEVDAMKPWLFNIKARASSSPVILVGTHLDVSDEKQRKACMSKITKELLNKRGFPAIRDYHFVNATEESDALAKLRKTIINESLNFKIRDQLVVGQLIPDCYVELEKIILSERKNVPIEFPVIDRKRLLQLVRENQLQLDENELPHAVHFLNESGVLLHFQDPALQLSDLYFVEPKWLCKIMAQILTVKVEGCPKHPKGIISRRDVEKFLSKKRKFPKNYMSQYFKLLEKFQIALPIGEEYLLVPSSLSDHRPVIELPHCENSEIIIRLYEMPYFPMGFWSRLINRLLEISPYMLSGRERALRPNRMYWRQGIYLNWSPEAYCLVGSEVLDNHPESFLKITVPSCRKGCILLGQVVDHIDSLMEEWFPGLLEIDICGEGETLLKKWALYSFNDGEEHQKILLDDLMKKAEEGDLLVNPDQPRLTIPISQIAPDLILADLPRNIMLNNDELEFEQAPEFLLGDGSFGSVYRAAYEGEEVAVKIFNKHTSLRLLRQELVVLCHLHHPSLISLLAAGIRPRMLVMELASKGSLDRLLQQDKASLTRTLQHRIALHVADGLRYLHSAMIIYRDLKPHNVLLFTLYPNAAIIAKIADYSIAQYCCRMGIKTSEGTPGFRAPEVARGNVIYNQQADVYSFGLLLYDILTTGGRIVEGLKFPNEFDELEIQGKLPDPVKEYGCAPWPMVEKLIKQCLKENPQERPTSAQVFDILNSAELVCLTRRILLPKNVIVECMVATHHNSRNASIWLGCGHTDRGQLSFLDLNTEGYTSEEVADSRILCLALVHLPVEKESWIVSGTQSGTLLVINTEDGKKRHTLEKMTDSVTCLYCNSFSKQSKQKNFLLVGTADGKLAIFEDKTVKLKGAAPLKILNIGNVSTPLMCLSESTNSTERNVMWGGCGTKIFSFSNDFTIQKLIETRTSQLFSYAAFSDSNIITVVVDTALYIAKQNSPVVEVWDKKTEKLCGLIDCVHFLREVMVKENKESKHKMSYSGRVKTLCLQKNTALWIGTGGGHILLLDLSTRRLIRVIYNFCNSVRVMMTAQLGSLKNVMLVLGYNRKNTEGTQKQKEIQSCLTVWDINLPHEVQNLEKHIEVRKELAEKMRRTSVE
Data set [36] addresses Leucine-rich repeat serine/threonine-protein kinase 2 (Homo sapiens) (UniProt Q5S007). The note with it: HEK293, 1 uM.

Sequence of Leucine-rich repeat serine/threonine-protein kinase 2 (Homo sapiens) (Q5S007 whole entry): as the sequence (Q5S007 whole entry G2019S) above, with S2019G counted along it

For `CNc1nc(Nc2ccc(C(=O)N3CCOCC3)cc2OC)ncc1Cl`, the inhibition in vivo (as a rule, the share of the control response that was lost under treatment) at 100 mg/kg turned out to be 35% in the data set with Mus musculus [1]; 70% in the data set with Mus musculus [6] (C57BL/6, Brain, route intraperitoneal); 35% in the data set with Mus musculus [12]; 35% in the data set with Mus musculus [15]; 35% in the data set on Mus musculus [28]. Besides, the inhibition entry (in data set [2]; in the data set with Mus musculus [7]; with Mus musculus [9]; in the data set on Mus musculus [10]; in the data set on Mus musculus [19]; in the data set with Mus musculus [23]) was “Active” each time. Further, the inhibition result with Mus musculus [31], in the data set on Mus musculus [33] and in the data set with Mus musculus [34] was “Active” each time. In addition, the inhibition (as a rule, how much of the control response was suppressed) is greater than 80% in data set [3]; “Dose-dependent effect” in the data set on Mus musculus [4]; “Dose-dependent effect” in the data set on Mus musculus [5]; “Dose-dependent effect” with Mus musculus [8]; “Dose-dependent effect” in the data set with Mus musculus [11]; “Dose-dependent effect” in [16]. The inhibition result is “Dose-dependent effect” in data set [25], “Dose-dependent effect” in the data set with Mus musculus [27], “Dose-dependent effect” in the data set on Mus musculus [30] and greater than 80% in data set [32]. The figures for the t1/2 in the data set with Liver and with Mus musculus [17] were 13 min and 7.8 min, respectively. In the data set with Mus musculus [13], this compound had an inhibition in vivo at 30 mg/kg of 40%. In addition, the AUClast in the data set with Mus musculus [14] was found to be 502 ng·h/mL. The inhibition in vivo at 3 mg/kg in the data set on Mus musculus [18] was found to be 40%. In addition, in data set [20], the bioavailability (in general, the share of a dose that reaches the circulation, judged against a reference dose that is usually intravenous) amounted to 67%. Besides, the results for the IC50 in [21] and in data set [22] were 2100 nM and 600 nM, respectively. Moreover, the “inhibition (INH)” value in the data set on Mus musculus [24] is on record as greater than 90%. This compound yielded an inhibition in vivo at 50 mg/kg with Mus musculus [26] of 70%. In addition, the inhibition in vivo at 10 mg/kg with Mus musculus [29] worked out at 80%.
On to `COc1cc(C(=O)N2CCC(N3CCN(C)CC3)CC2)ccc1Nc1ncc2c(n1)N(C)c1ccccc1C(=O)N2C`, for which the inhibition result in the data set with Mus musculus [6] was “inactive”. The inhibition entry in data set [35] and in [36] was “Active” each time.
